ChEMBL document CHEMBL1123192 (J Med Chem, 1986)

Key:
[1] = biological target: Beta-1 adrenergic receptor (Cavia porcellus, UniProt B0FL73); test: The compound was evaluated for the antagonistic activity against beta-1 adrenergic receptor.; assay type: functional; details: read-out: pA2 (converted)
Summary of the method: (§1)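 Isolated tissue suited to each receptor test, held in 10-mL organ baths of Krebs-Henseleit solution at 37 °C and gassed with 95% O2/5% CO2. Antagonism was judged by how several concentrations of test agent altered a cumulative concentration-response curve to a receptor-specific agonist.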

Cavia porcellus = species: Cavia porcellus; test: Beta-2-adrenoceptor ISA (intrinsic sympathomimetic activity)was measured as relaxant effect against a PGF2-alpha contracted guinea pig trachea at 1x10E-5 M; assay type: functional
Rattus norvegicus [2] = test: Maximal change in heart rate (HR) measured as pretreatment value at dose of 50 mg/kg in SHR; assay type: functional
Summary of the method: (§2)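 Spontaneously hypertensive rats; test agent dissolved or dispersed in 0.5% methylcellulose and given by gastric gavage at 5 mL/kg after a 1-h equilibration. Doses ranged from 1 to 100 mg/kg, with 4–8 animals per dose. MABP and HR were monitored for 4 h. Pretreatment values and maximal % change were recorded, and maximal changes were compared with vehicle by Dunnett's t test.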

Rattus norvegicus [3] = test: Maximal change in mean arterial blood pressure (MABP) measured as pretreatment value at dose of 50 mg/kg in SHR; assay type: functional; summary of the method: as §2
[4] = biological target: Beta-2 adrenergic receptor (Cavia porcellus, UniProt Q8K4Z4); test: The compound was evaluated for the antagonistic activity against beta-2 adrenergic receptor.; assay type: functional; details: read-out: pA2 (converted); summary of the method: as §1
Sequence of Beta-2 adrenergic receptor (Q8K4Z4 whole entry): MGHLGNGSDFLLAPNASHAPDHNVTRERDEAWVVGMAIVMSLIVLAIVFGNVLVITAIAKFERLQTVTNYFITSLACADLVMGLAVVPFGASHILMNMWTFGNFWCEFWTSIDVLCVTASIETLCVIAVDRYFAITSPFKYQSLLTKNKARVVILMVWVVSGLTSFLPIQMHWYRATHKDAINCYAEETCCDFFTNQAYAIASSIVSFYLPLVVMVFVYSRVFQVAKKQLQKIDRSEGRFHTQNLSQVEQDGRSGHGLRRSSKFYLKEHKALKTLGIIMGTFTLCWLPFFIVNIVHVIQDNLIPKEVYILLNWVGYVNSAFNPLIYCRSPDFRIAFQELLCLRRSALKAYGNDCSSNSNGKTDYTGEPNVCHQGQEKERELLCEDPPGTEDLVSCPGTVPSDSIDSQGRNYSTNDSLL

[5] = biological target: Beta-1 adrenergic receptor (Cavia porcellus) (UniProt B0FL73); test: Beta-1-adrenoceptor ISA (intrinsic sympathomimetic activity)using the guinea pig right atria was measured as % increase of positive chronotropic effect (basal spontaneous beating rate) at 1x10E-6 M; assay type: functional
Sequence of Beta-1 adrenergic receptor (Cavia porcellus) (B0FL73 1-467): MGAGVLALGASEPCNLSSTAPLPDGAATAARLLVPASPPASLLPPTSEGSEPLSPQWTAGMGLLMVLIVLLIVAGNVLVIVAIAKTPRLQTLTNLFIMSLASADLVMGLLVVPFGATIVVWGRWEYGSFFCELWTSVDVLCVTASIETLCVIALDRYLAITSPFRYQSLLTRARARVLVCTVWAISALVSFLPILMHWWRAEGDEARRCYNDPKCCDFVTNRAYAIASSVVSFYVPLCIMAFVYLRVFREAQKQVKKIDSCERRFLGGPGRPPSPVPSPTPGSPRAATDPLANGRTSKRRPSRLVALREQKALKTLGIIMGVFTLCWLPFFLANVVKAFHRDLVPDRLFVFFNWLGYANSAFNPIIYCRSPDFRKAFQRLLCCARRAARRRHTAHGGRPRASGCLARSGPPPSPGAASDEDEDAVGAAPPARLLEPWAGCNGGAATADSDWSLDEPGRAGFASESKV

[6] = biological target: T1, Adrenergic receptor alpha-1 (Homo sapiens, UniProt P35348+P25100+P35368); test: The compound was evaluated for the antagonistic activity against alpha-1 adrenergic receptor.; assay type: functional, Oryctolagus cuniculus; summary of the method: as §1
T1 sequence (P35348 whole entry): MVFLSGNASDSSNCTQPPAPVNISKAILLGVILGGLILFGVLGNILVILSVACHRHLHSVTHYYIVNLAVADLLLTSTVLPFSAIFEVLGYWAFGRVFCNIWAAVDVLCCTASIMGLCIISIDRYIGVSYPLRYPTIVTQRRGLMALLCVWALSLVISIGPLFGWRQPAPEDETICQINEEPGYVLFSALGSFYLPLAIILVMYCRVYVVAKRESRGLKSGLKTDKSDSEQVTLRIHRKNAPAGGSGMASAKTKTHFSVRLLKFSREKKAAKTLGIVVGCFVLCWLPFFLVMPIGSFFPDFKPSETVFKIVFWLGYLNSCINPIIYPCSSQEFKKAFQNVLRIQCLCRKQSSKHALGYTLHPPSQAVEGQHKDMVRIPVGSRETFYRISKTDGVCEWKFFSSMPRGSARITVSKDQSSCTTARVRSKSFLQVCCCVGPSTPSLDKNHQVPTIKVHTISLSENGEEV
T1 sequence (P25100 whole entry): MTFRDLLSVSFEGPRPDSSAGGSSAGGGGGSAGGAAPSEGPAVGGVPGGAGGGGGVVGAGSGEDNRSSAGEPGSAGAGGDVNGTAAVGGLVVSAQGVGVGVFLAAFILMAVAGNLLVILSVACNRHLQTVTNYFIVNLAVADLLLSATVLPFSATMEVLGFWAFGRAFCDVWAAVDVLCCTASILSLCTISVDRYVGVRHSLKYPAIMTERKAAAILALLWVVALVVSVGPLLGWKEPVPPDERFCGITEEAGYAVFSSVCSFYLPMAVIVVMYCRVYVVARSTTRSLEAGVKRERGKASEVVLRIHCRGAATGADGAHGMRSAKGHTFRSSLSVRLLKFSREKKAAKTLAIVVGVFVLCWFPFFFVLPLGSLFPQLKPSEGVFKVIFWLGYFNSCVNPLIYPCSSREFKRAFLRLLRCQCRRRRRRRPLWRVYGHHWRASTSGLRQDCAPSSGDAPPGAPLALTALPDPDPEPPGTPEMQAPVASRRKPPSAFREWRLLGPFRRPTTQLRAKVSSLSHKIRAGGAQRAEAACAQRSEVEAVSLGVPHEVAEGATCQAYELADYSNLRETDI
T1 sequence (P35368 whole entry): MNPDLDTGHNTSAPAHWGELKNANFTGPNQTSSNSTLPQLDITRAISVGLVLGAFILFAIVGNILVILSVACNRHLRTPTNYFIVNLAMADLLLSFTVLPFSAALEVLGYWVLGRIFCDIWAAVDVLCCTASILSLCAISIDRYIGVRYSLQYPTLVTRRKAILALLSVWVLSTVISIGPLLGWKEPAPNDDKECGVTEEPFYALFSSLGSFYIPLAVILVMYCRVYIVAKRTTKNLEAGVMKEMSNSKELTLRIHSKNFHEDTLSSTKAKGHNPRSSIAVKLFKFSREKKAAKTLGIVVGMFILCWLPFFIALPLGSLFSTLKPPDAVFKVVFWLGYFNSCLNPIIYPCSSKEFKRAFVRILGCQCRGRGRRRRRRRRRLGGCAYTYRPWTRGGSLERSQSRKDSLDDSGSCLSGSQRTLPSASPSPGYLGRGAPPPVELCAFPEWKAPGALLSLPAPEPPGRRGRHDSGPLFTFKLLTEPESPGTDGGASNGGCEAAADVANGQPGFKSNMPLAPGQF

[7] = biological target: T2, Adrenergic receptor alpha-2 (Rattus norvegicus, UniProt P22086+P19328+P22909); test: The compound was evaluated for the antagonistic activity against alpha-2 adrenergic receptor.; assay type: functional
T2 sequence (P22086 whole entry): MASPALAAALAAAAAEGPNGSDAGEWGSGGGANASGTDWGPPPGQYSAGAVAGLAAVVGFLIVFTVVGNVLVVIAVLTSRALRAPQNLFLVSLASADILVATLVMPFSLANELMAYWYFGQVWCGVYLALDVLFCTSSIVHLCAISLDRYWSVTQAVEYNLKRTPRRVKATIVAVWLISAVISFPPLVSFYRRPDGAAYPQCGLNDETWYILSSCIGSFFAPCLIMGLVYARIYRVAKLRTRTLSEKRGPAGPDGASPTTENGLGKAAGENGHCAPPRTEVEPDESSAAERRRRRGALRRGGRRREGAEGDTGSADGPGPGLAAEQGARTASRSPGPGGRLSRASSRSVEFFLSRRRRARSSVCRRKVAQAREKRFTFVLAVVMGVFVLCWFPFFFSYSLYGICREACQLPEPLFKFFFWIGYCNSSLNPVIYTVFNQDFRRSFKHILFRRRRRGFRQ
T2 sequence (P19328 whole entry): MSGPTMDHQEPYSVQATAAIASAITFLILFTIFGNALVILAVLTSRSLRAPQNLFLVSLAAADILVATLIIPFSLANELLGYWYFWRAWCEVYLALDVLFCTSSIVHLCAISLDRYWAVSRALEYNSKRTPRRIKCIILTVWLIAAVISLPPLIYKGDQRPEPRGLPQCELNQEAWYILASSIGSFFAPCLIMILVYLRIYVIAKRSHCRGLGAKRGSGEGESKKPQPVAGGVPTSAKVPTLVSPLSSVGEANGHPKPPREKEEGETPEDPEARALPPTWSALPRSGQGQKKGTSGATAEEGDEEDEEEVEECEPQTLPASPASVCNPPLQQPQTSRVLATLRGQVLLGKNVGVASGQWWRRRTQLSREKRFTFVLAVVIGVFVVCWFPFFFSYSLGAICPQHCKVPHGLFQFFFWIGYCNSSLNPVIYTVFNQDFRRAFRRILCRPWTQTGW
T2 sequence (P22909 whole entry): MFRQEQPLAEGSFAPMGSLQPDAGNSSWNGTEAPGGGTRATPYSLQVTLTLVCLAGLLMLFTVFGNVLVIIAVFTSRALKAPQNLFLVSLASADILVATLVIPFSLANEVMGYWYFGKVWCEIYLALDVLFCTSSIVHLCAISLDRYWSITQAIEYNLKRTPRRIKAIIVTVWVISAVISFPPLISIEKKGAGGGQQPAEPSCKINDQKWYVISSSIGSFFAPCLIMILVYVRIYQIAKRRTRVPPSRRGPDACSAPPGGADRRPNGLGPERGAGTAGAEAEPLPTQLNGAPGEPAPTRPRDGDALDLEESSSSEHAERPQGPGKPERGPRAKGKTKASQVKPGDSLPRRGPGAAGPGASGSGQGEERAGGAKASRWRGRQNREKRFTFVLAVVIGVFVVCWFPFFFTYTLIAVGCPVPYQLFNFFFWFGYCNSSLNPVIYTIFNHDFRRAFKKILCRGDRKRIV

Rattus norvegicus [8] = test: Maximal change in heart rate (HR) measured as % change from pretreatment value at dose of 50 mg/kg in SHR; assay type: functional; summary of the method: as §2
Rattus norvegicus [9] = test: Maximal change in mean arterial blood pressure (MABP) measured as % change from pretreatment value at dose of 50 mg/kg in SHR; assay type: functional; summary of the method: as §2

Sequence of Beta-1 adrenergic receptor (B0FL73 whole entry): as the sequence (B0FL73 1-467) above

Kb [1]: > 1 µM | Kb [4]: > 10 µM | Change [5]: 2.7% | pA2 [6]: 6.2 | pA2 [7]: < 5
Structure (SMILES): CC(CCc1ccccc1)NCC(O)c1cc(C(N)=O)c2c(ccn2C)c1 (stereo not given)
Change (Cavia porcellus): 34.6% | HR (Rattus norvegicus [2]): 411 beats min-1 | MABP (Rattus norvegicus [3]): 166 mmHg | Change (Rattus norvegicus [8]): -15% | Change (Rattus norvegicus [9]): -13%
